This note sets out measurements from ChEMBL document CHEMBL1135860 (Bioorg Med Chem Lett, 2002).

Usually inhibition stands for how much of the control response was suppressed. For orientation: IC50 means the concentration that inhibits the measured activity by half. Usually Ki stands for the dissociation constant of the complex between target and ligand, obtained from inhibition or displacement. Lower therefore signals a stronger hold on the target.

For assay [1], the target named is T1, 5-hydroxytryptamine receptor 7 (Homo sapiens, UniProt P34969). Briefly: Inhibition (at 1 uM) of radioligand [3H]LSD binding to human 5-hydroxytryptamine 7 receptor on HEK293 cells. It is filed as cell-based. An outline of the steps: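 Human 5-HT7 binding was run with membranes from HEK293 cells expressing the receptor, incubated with 3H-LSD. Clozapine was the standard. Displacement of radioligand was recorded as percent inhibition at 1 µM.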

Assay [2] addresses T1, 5-hydroxytryptamine receptor 7. Briefly: Compound was tested for its binding affinity towards human 5-hydroxytryptamine 7 receptor from HEK293 cells using radioligand [3H]LSD. It is filed as cell-based. In a few lines:
(§1)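 Competition binding at human 5-HT7 receptor: membranes prepared from HEK293 cells expressing the receptor were incubated with 3H-LSD and a range of test concentrations. Clozapine was the reference standard. Ki values in nM were determined.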

Assay [3] has the same target. Briefly: Binding affinity towards human 5-hydroxytryptamine 7 receptor on HEK293 cells using radioligand [3H]LSD. It is filed as cell-based. An outline of the steps:
as §1

For assay [4], the target named is T2, 5-hydroxytryptamine receptor 1A (Homo sapiens) (UniProt P08908).
T2 sequence (whole entry): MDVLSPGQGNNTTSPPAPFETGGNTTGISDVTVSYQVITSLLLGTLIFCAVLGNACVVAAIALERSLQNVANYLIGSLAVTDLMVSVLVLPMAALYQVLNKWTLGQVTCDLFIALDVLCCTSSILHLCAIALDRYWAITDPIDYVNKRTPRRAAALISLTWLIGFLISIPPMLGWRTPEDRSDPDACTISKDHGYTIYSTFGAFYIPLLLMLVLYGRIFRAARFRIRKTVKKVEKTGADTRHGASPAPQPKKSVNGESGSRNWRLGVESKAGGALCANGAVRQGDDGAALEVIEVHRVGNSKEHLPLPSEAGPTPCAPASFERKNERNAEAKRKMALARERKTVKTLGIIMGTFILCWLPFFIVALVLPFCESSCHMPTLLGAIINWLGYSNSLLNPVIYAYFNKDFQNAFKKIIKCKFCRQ
Briefly: Percent inhibition (at 1 uM) against 5-hydroxytryptamine 1A receptor.

For assay [5], the target named is 5-hydroxytryptamine receptor 1B (Homo sapiens) (UniProt P28222). Briefly: Percent inhibition (at 1 uM) against 5-hydroxytryptamine 1B receptor.
Assay [6] has as its target T3, 5-hydroxytryptamine receptor 1F (Homo sapiens) (UniProt P30939).
T3 sequence (whole entry): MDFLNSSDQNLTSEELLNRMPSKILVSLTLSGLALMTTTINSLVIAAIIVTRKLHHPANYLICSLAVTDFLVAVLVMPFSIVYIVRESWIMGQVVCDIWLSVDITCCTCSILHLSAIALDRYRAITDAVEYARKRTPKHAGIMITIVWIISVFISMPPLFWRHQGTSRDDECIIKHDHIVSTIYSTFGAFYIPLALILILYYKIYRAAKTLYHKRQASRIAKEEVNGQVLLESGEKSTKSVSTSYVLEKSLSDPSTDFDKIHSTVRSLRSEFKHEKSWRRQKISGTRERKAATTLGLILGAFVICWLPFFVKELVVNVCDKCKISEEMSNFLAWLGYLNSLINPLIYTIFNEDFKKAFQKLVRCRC
Briefly: Percent inhibition (at 1 uM) against 5-hydroxytryptamine 1F receptor.

The target of assay [7] is 5-hydroxytryptamine receptor 2A (Homo sapiens) (UniProt P28223). Briefly: Percent inhibition (at 1 uM) against 5-hydroxytryptamine 2A receptor.
Assay [8] has as its target 5-hydroxytryptamine receptor 1D (Homo sapiens) (UniProt P28221). Briefly: Percent inhibition (at 1 uM) against 5-hydroxytryptamine 1D receptor.
The target of assay [9] is T4, 5-hydroxytryptamine receptor 2C (Homo sapiens) (UniProt P28335).
T4 sequence (whole entry): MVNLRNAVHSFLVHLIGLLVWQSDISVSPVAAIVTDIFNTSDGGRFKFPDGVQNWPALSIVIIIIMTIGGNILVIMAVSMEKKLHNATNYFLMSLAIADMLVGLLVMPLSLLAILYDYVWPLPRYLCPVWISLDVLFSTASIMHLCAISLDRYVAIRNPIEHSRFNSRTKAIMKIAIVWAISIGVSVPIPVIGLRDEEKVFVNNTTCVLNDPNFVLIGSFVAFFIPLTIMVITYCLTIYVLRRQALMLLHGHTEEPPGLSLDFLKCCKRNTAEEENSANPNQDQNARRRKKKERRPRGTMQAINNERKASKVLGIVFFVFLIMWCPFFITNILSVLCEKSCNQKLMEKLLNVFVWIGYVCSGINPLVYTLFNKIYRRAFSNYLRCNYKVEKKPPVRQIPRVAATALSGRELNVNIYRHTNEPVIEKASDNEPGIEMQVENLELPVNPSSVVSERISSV
Briefly: Percent inhibition (at 1 uM) against 5-hydroxytryptamine 2C receptor.

Assay [10] addresses T5, D(4) dopamine receptor (Homo sapiens) (UniProt P21917).
T5 sequence (whole entry): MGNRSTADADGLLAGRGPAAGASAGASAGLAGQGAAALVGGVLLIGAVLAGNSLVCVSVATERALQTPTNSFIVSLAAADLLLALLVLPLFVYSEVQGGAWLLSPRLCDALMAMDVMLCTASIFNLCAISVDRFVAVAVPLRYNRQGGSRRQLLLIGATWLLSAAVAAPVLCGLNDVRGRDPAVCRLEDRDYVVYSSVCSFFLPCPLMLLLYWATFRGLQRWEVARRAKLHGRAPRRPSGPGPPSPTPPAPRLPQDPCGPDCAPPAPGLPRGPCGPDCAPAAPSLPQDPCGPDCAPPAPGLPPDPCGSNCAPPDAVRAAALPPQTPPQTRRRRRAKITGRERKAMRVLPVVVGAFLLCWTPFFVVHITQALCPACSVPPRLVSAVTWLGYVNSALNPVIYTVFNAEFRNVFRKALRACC
Briefly: Percent inhibition (at 1 uM) against Dopamine receptor D4.

Assay [11] deals with D(1A) dopamine receptor (Homo sapiens) (UniProt P21728). Briefly: Percent inhibition (at 1 uM) against Dopamine receptor D1.
Assay [12] addresses D(2) dopamine receptor (Homo sapiens) (UniProt P14416). Briefly: Percent inhibition (at 1 uM) against Dopamine receptor D2.
Assay [13] has as its target D(1B) dopamine receptor (Homo sapiens) (UniProt P21918). Briefly: Percent inhibition (at 1 uM) against dopamine D5 receptor.
Assay [14] has as its target D(3) dopamine receptor (Homo sapiens) (UniProt P35462). Briefly: Percent inhibition (at 1 uM) against Dopamine receptor D3.
The target in assay [15] is Muscarinic acetylcholine receptors; M1 & M2 (Homo sapiens) (UniProt P11229+P08172). Briefly: Percent inhibition (at 1 uM) against Muscarinic acetylcholine receptor M1- Muscarinic acetylcholine receptor M2. It is filed as protein assay.
For assay [16], the target named is 5-hydroxytryptamine receptor 6 (Homo sapiens, UniProt P50406). Briefly: Compound was tested for its binding affinity towards 5-hydroxytryptamine 6 receptor.

The structures appear in SMILES notation.

T1 sequence (P34969 whole entry): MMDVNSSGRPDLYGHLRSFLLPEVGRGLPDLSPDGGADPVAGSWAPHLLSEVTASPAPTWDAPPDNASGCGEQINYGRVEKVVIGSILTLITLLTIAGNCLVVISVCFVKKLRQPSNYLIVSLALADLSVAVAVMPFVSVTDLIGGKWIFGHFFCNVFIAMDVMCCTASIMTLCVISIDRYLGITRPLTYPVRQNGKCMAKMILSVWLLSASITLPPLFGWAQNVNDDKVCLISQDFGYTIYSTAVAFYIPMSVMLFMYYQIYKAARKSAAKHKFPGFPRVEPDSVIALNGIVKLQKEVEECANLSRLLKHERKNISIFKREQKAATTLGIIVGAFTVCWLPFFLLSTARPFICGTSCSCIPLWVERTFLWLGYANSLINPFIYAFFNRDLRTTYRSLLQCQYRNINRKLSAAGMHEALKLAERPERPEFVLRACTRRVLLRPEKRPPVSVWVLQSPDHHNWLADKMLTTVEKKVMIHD
Sequence of D(1B) dopamine receptor (Homo sapiens) (P21918 whole entry): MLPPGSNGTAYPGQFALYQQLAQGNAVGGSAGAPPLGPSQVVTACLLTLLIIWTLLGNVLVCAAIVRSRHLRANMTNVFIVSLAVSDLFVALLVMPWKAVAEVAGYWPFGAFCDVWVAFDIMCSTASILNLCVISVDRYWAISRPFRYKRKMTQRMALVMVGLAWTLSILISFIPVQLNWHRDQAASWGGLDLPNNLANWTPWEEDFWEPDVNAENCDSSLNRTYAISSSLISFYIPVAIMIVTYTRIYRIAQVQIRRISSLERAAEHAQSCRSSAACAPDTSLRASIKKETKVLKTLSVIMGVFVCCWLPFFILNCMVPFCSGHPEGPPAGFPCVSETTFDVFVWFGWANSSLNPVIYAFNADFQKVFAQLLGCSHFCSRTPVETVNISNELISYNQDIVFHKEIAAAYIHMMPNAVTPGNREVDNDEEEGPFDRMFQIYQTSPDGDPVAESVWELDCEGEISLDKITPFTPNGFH
Sequence of 5-hydroxytryptamine receptor 6 (P50406 whole entry): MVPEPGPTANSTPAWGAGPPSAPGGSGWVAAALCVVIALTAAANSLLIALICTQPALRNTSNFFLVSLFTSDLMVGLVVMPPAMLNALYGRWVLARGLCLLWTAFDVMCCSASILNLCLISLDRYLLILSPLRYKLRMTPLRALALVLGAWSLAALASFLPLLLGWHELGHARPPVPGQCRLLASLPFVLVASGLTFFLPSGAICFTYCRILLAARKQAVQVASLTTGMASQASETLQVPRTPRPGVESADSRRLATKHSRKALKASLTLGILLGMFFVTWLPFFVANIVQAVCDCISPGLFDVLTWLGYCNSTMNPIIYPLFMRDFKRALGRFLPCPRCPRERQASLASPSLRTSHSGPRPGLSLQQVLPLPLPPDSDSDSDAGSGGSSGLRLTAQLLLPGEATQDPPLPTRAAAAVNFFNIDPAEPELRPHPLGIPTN
Sequence of 5-hydroxytryptamine receptor 2A (Homo sapiens) (P28223 whole entry): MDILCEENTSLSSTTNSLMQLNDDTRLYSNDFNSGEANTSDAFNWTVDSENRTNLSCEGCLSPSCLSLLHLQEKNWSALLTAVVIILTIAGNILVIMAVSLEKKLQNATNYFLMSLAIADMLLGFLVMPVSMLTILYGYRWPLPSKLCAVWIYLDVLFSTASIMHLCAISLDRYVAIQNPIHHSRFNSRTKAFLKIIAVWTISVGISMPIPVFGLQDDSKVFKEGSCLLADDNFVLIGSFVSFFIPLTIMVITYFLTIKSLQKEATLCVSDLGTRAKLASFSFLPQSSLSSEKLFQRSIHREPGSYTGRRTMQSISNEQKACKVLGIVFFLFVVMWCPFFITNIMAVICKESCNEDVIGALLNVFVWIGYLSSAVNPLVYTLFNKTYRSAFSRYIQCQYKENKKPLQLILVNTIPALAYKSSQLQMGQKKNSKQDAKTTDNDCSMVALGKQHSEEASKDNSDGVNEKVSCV
Sequence of 5-hydroxytryptamine receptor 1D (Homo sapiens) (P28221 whole entry): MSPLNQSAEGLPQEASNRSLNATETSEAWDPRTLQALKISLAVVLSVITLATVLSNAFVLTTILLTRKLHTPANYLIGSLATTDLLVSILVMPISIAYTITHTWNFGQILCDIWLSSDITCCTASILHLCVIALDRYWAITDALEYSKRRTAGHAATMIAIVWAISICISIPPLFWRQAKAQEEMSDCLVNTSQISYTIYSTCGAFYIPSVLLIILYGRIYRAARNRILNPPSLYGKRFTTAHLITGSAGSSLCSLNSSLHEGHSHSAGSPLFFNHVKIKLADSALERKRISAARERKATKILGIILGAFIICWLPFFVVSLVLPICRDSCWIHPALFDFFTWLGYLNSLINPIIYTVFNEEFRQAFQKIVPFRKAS
Sequence of D(3) dopamine receptor (Homo sapiens) (P35462 whole entry): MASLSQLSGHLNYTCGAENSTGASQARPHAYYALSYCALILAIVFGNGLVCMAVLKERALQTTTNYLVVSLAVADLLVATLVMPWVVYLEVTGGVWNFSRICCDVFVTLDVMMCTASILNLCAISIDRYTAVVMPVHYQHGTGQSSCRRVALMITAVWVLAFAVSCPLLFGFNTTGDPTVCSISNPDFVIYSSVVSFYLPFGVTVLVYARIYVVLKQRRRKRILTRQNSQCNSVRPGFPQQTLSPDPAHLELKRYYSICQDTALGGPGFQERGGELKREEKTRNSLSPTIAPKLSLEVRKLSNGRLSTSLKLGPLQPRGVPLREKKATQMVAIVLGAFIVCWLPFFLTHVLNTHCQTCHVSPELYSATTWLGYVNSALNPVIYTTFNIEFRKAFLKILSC
Sequence of D(1A) dopamine receptor (Homo sapiens) (P21728 whole entry): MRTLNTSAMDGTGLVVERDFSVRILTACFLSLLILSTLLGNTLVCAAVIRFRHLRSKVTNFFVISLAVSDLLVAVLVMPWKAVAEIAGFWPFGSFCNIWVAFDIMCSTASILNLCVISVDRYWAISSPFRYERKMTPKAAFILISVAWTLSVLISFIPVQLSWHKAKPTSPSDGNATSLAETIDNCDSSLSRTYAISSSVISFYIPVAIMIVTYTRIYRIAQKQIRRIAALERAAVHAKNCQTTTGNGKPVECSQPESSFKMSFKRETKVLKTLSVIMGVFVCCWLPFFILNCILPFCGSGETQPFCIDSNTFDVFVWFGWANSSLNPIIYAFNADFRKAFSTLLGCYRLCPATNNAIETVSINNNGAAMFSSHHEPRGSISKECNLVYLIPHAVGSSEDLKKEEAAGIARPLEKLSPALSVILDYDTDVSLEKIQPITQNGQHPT
Sequence of D(2) dopamine receptor (Homo sapiens) (P14416 whole entry): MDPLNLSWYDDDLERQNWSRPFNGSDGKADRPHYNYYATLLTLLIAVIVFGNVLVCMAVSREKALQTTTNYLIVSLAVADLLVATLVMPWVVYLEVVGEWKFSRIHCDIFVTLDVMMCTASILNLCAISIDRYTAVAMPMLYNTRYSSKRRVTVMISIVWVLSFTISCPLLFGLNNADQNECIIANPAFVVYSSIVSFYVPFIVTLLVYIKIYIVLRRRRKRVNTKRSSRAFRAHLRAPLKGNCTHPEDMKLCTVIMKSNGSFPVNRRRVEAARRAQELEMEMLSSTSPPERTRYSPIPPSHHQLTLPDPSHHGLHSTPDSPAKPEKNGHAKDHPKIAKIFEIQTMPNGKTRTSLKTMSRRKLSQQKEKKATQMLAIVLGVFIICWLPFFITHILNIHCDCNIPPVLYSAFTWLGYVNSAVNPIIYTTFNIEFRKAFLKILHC
Sequence of 5-hydroxytryptamine receptor 1B (Homo sapiens) (P28222 whole entry): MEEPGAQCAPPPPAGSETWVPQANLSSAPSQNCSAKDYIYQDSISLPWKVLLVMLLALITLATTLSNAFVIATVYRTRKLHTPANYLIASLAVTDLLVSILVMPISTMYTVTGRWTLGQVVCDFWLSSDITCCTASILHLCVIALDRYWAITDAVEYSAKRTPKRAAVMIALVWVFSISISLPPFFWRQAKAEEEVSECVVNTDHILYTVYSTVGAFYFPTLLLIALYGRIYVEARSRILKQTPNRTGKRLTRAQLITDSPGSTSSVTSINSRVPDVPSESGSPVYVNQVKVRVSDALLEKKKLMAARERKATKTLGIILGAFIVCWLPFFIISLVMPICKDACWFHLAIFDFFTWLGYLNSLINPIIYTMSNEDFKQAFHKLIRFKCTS

In the case of `CN1CCCN(CCn2ccc3ccc(O)cc32)CC1`, the inhibition in [1] amounted to 28%. In [2], `C[C@H](Nc1nc(N)nc(NC[C@H]2C[C@@H]2c2ccc(F)cc2)n1)c1ccccc1` showed an IC50 of less than 50 nM. For `Brc1ccc2ccn(CCN3CCCN(CC4CC4)CC3)c2c1`, the inhibition in assay [1] was 95%. The affinity in [3], expressed as Ki, was 9 nM. Consider `CN1CCCN(CCn2ccc3ccc(F)cc32)CC1`, for which the inhibition in assay [1] was found to be 60%. For the same molecule, the Ki in [3] was 288 nM. In assay [1], `Brc1ccc2ccn(CCN3CCC4CCCCN4CC3)c2c1` (stereo not given) had an inhibition of 71%.

The molecule `Brc1ccc2ccn(CCN3CCCN(C4CC4)CC3)c2c1` registered an inhibition in [1] of 96%. The same molecule gave an inhibition constant Ki in assay [3] of 16 nM. In the case of `CN1CCCN(CCn2ccc3cc(Br)ccc32)CC1`, the inhibition in assay [1] worked out at 65%. This molecule had an inhibition constant Ki in [3] of 88 nM. Regarding `Brc1ccc2ccn(CCN3CCN4CCCC4C3)c2c1` (stereo not given), the inhibition in assay [1] worked out at 72%. `C=C(C)c1ccc2ccn(CCN3CCCN(C)CC3)c2c1`: the inhibition in assay [1] worked out at 72%. In [3], the Ki came out at 70 nM. In [1], `CN1CCCN(CCn2ccc3ccc(C(C)(C)O)cc32)CC1` gave an inhibition of 6%.

Regarding `CC(C)N1CCCN(CCn2ccc3ccc(Br)cc32)CC1`, the inhibition in [1] came out at 92%. This molecule also displayed a Ki in assay [3] of 14 nM.

For `CN1CCCN(CCn2ccc3ccc(-c4ccsc4)cc32)CC1`, the inhibition in [1] was 68%. Also, in assay [3], the Ki stood at 109 nM. The molecule `CC1CN(CCn2ccc3ccc(Br)cc32)CC(C)N1` (stereo not given) yielded an inhibition in assay [1] of 26%. `Brc1ccc2ccn(CCN3CCN4CCCCC4C3)c2c1` (stereo not given) gave an inhibition in [1] of 78%. This molecule came in with an inhibition constant Ki in [3] of 70 nM. `Brc1cccc2c1ccn2CCN1CCN2CCCCC2C1` (stereo not given) displayed an inhibition in assay [1] of 43%. In turn, `Brc1ccc2ccn(CCN3CCCNCC3)c2c1` showed an inhibition in assay [1] of 77%. The same measure, in the same setting: with `Brc1cccc2ccn(CCN3CCN4CCCCC4C3)c12` (stereo not given) the figure was 13%. `Clc1ccc2ccn(CCN3CCCN4CCCCC4C3)c2c1` (stereo not given) displayed a Ki in [3] of 10 nM. The molecule `CN1CCCN(CCn2ccc3c(Br)cccc32)CC1` came in with an inhibition in assay [1] of 33%. `Brc1ccc2ccn(CCN3CCNCC3)c2c1`: the inhibition in [1] was 61%.

As for `Brc1ccc2ccn(CCN3CCCN4CCCCC4C3)c2c1` (stereo not given), the inhibition amounted to 1% in [4]; 0% in assay [5]; 0% in assay [6]; 20% in [7]; 0% in assay [8]; 26% in assay [9]. The inhibition was found to be 99% in assay [1]; 4% in [10]; 2% in assay [11]; 15% in assay [12]; 17% in assay [13]; 27% in assay [14]. The molecule also came in with an inhibition in assay [15] of 35%. The Ki in assay [3] was determined as 3 nM; in assay [16], 4070 nM. On to `CC(C)CN1CCCN(CCn2ccc3ccc(Br)cc32)CC1`, for which, in assay [1], the inhibition came out at 95%. For the same molecule, the inhibitory constant (Ki) in [3] was 37 nM. For `Brc1ccc2ccn(CCN3CCCN(C4CCCCC4)CC3)c2c1`, in that order: 96% and 17 nM. In turn, `FC(F)(F)c1ccc2ccn(CCN3CCCN4CCCCC4C3)c2c1` (stereo not given) yielded a Ki in assay [3] of 7 nM. For `CN1CCCN(CCn2ccc3ccc(Cl)cc32)CC1`, the inhibition in assay [1] stood at 85%. In assay [3], this molecule registered an inhibition constant (Ki) of 34 nM. On to `CN1CCCN(CCn2ccc3ccc(N)cc32)CC1`, for which the inhibition in [1] stood at 0%. On to `C=Cc1ccc2ccn(CCN3CCCN(C)CC3)c2c1`, for which, in [1], the inhibition stood at 79%. The molecule further yielded an inhibition constant Ki in [3] of 109 nM. Consider `Cc1ccc2ccn(CCN3CCCN(C)CC3)c2c1`, for which, in assay [1], the inhibition was 62%. For the same molecule, the inhibition constant (Ki) in [3] came to 125 nM. As to `Brc1ccc2ccn(CCN3CCN(C4CCCCC4)CC3)c2c1`, the inhibition in assay [1] stood at 36%. `Cc1cccc(C#N)c1-c1cccc2c1-c1cccc3c1[C@@H](C2)N(C)CC3` displayed a Ki in [3] of 1 nM. `Brc1ccc2ccn(CCN3CCCN(c4ccccc4)CC3)c2c1` displayed an inhibition in assay [1] of 18%. `CN1CCCN(CCn2ccc3ccc(C(N)=O)cc32)CC1` displayed an inhibition in assay [1] of 33%. The molecule `CN1CCCN(CCn2ccc3ccc(-c4cccnc4)cc32)CC1` displayed an inhibition in assay [1] of 35%. Turning to `Brc1ccc2ccn(CCN3CCCN(C4CCCC4)CC3)c2c1`, the inhibition in [1] was 98%. Also, the affinity in [3], expressed as Ki, was 10 nM. `C#Cc1ccc2ccn(CCN3CCCN(C)CC3)c2c1` showed an inhibition in assay [1] of 79%. Further, the Ki in assay [3] was found to be 140 nM. For `CC(C)(C)CN1CCCN(CCn2ccc3ccc(Br)cc32)CC1`, in that order: 70% and 163 nM. Regarding `CC1CN(CCn2ccc3ccc(Br)cc32)CCN1` (stereo not given), in [1], the inhibition is 52%. In assay [1], `COc1ccc2ccn(CCN3CCCN(C)CC3)c2c1` returned an inhibition of 50%. In addition, the Ki in assay [3] turned out to be 1570 nM. `CN1CCCN(CCn2ccc3ccc(Br)cc32)CC1`: in assay [1], the inhibition turned out to be 93%. The molecule also registered a Ki in assay [3] of 31 nM.

As to `CC(C)c1ccc2ccn(CCN3CCCN(C)CC3)c2c1`, the inhibition in [1] came out at 72%. The molecule also returned an inhibition constant Ki in assay [3] of 145 nM. For `CN1CCCN(CCn2ccc3ccc(C(F)(F)F)cc32)CC1`, in that order: 89% and 23 nM. In assay [3] (hek293), `Cc1cccc(S(=O)(=O)N(C)[C@H](C)CCN2CCC(C)CC2)c1` [SB-258719] had an inhibition constant (Ki) of 32 nM. In assay [1], `CN1CCCN(CCn2ccc3cccc(Br)c32)CC1` came in with an inhibition of 18%. Turning to `CN1CCCN(CCn2ccc3ccc(OCc4ccccc4)cc32)CC1`, in [1], the inhibition worked out at 28%. For the same molecule, the Ki in assay [3] was 182 nM. Molecule `Brc1ccc2c(ccn2CCN2CCN3CCCCC3C2)c1` (stereo not given) returned an inhibition in [1] of 65%. The molecule further returned an inhibition constant (Ki) in assay [3] of 158 nM. In assay [1], `CCc1ccc2ccn(CCN3CCCN(C)CC3)c2c1` yielded an inhibition of 66%. The molecule further displayed a Ki in assay [3] of 166 nM.

`CN1CCCN(CCn2ccc3ccc([N+](=O)[O-])cc32)CC1` displayed an inhibition in assay [1] of 72%. This molecule also registered an inhibition constant (Ki) in [3] of 139 nM.
